System: Fibroblast
Assay: Multiplex assay against human fibroblast
Type: toxicity, cell-based
Method in brief: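 Live cells carried four stains from seeding: Hoechst33342, BioTracker Green Microtubule Cytoskeleton Dye, MitoTracker Red and Annexin V Alexa Fluor 680. They were imaged on a CQ1 microscope at 37°C and 5% CO2 after compound addition. Using CellPathfinder machine-learning gating, cells were split into Hoechst high-intensity objects or normal cells, normal cells into healthy, pyknosed or fragmented nuclei, and pyknosed cells into mitotic or apoptotic; tubulin, mitochondrial-mass and membrane-permeability phenotypes are per cents of healthy-nucleus cells.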

[1] = 12 h, 1 µM, compound concentration 1 uM, replicate 1
[2] = 12 h, 1 µM, compound concentration 1 uM, replicate 2
[3] = 12 h, 10 µM, compound concentration 10 uM, replicate 1
[4] = 12 h, 10 µM, compound concentration 10 uM, replicate 2
[5] = 24 h, 1 µM, compound concentration 1 uM, replicate 1
[6] = 24 h, 1 µM, compound concentration 1 uM, replicate 2
[7] = 24 h, 10 µM, compound concentration 10 uM, replicate 1
[8] = 24 h, 10 µM, compound concentration 10 uM, replicate 2
[9] = 48 h, 1 µM, compound concentration 1 uM, replicate 1
[10] = 48 h, 1 µM, compound concentration 1 uM, replicate 2
[11] = 48 h, 10 µM, compound concentration 10 uM, replicate 1
[12] = 48 h, 10 µM, compound concentration 10 uM, replicate 2

CC(C)(C)c1ccc(S(=O)(=O)Nc2ccc(Cl)cc2C(=O)c2cc[n+]([O-])cc2)cc1 [VERCIRNON]
Population Apoptotic (%) [1]: 63% | Population Fragmented Nuclei (%) [1]: 19% | Population Healthy Nuclei (%) [1]: 65% | Population Hoechst High Intensity Objects (%) [1]: 2% | Population Membrane Permeable-Phenotype (%) [1]: 1% | Population Mitochondria Different-Phenotype (%) [1]: 3% | Population Mitotic Cells (%) [1]: 36% | Population Normal (%) [1]: 97% | Population Pyknosed Nuclei (%) [1]: 15% | Population Tubulin-Different-Phenotype (%) [1]: 20% | Total Cell Count [1]: 148 | Population Apoptotic (%) [2]: 50% | Population Fragmented Nuclei (%) [2]: 27% | Population Healthy Nuclei (%) [2]: 46% | Population Hoechst High Intensity Objects (%) [2]: 7% | Population Membrane Permeable-Phenotype (%) [2]: 6% | Population Mitochondria Different-Phenotype (%) [2]: 1% | Population Mitotic Cells (%) [2]: 50% | Population Normal (%) [2]: 92% | Population Pyknosed Nuclei (%) [2]: 25% | Population Tubulin-Different-Phenotype (%) [2]: 41% | Total Cell Count [2]: 152 | Population Apoptotic (%) [3]: 59% | Population Fragmented Nuclei (%) [3]: 14% | Population Healthy Nuclei (%) [3]: 64% | Population Hoechst High Intensity Objects (%) [3]: 3% | Population Membrane Permeable-Phenotype (%) [3]: 3% | Population Mitochondria Different-Phenotype (%) [3]: 1% | Population Mitotic Cells (%) [3]: 40% | Population Normal (%) [3]: 96% | Population Pyknosed Nuclei (%) [3]: 21% | Population Tubulin-Different-Phenotype (%) [3]: 46% | Total Cell Count [3]: 107 | Population Apoptotic (%) [4]: 48% | Population Fragmented Nuclei (%) [4]: 30% | Population Healthy Nuclei (%) [4]: 44% | Population Hoechst High Intensity Objects (%) [4]: 5% | Population Membrane Permeable-Phenotype (%) [4]: 8% | Population Mitochondria Different-Phenotype (%) [4]: 10% | Population Mitotic Cells (%) [4]: 51% | Population Normal (%) [4]: 94% | Population Pyknosed Nuclei (%) [4]: 25% | Population Tubulin-Different-Phenotype (%) [4]: 66% | Total Cell Count [4]: 114 | Population Apoptotic (%) [5]: 55% | Population Fragmented Nuclei (%) [5]: 23% | Population Healthy Nuclei (%) [5]: 62% | Population Hoechst High Intensity Objects (%) [5]: 0% | Population Membrane Permeable-Phenotype (%) [5]: 4% | Population Mitochondria Different-Phenotype (%) [5]: 1% | Population Mitotic Cells (%) [5]: 45% | Population Normal (%) [5]: 99% | Population Pyknosed Nuclei (%) [5]: 14% | Population Tubulin-Different-Phenotype (%) [5]: 27% | Total Cell Count [5]: 141 | Population Apoptotic (%) [6]: 54% | Population Fragmented Nuclei (%) [6]: 25% | Population Healthy Nuclei (%) [6]: 57% | Population Hoechst High Intensity Objects (%) [6]: 7% | Population Membrane Permeable-Phenotype (%) [6]: 7% | Population Normal (%) [6]: 92% | Population Pyknosed Nuclei (%) [6]: 16% | Population Tubulin-Different-Phenotype (%) [6]: 40% | Total Cell Count [6]: 142 | Population Apoptotic (%) [7]: 66% | Population Fragmented Nuclei (%) [7]: 16% | Population Healthy Nuclei (%) [7]: 66% | Population Hoechst High Intensity Objects (%) [7]: 1% | Population Membrane Permeable-Phenotype (%) [7]: 4% | Population Mitochondria Different-Phenotype (%) [7]: 2% | Population Mitotic Cells (%) [7]: 33% | Population Normal (%) [7]: 98% | Population Pyknosed Nuclei (%) [7]: 16% | Population Tubulin-Different-Phenotype (%) [7]: 40% | Total Cell Count [7]: 114 | Population Apoptotic (%) [8]: 41% | Population Fragmented Nuclei (%) [8]: 32% | Population Healthy Nuclei (%) [8]: 42% | Population Hoechst High Intensity Objects (%) [8]: 0% | Population Membrane Permeable-Phenotype (%) [8]: 21% | Population Mitochondria Different-Phenotype (%) [8]: 9% | Population Mitotic Cells (%) [8]: 58% | Population Normal (%) [8]: 99% | Population Pyknosed Nuclei (%) [8]: 24% | Population Tubulin-Different-Phenotype (%) [8]: 82% | Total Cell Count [8]: 120 | Population Apoptotic (%) [9]: 61% | Population Fragmented Nuclei (%) [9]: 29% | Population Healthy Nuclei (%) [9]: 58% | Population Hoechst High Intensity Objects (%) [9]: 1% | Population Membrane Permeable-Phenotype (%) [9]: 1% | Population Mitochondria Different-Phenotype (%) [9]: 1% | Population Mitotic Cells (%) [9]: 38% | Population Normal (%) [9]: 98% | Population Pyknosed Nuclei (%) [9]: 12% | Population Tubulin-Different-Phenotype (%) [9]: 25% | Total Cell Count [9]: 151 | Population Apoptotic (%) [10]: 62% | Population Fragmented Nuclei (%) [10]: 32% | Population Healthy Nuclei (%) [10]: 55% | Population Hoechst High Intensity Objects (%) [10]: 6% | Population Membrane Permeable-Phenotype (%) [10]: 6% | Population Mitochondria Different-Phenotype (%) [10]: 9% | Population Mitotic Cells (%) [10]: 37% | Population Normal (%) [10]: 93% | Population Pyknosed Nuclei (%) [10]: 11% | Population Tubulin-Different-Phenotype (%) [10]: 37% | Total Cell Count [10]: 145 | Population Apoptotic (%) [11]: 62% | Population Fragmented Nuclei (%) [11]: 22% | Population Healthy Nuclei (%) [11]: 64% | Population Hoechst High Intensity Objects (%) [11]: 2% | Population Membrane Permeable-Phenotype (%) [11]: 1% | Population Mitochondria Different-Phenotype (%) [11]: 0% | Population Mitotic Cells (%) [11]: 37% | Population Normal (%) [11]: 97% | Population Pyknosed Nuclei (%) [11]: 13% | Population Tubulin-Different-Phenotype (%) [11]: 38% | Total Cell Count [11]: 120 | Population Apoptotic (%) [12]: 46% | Population Fragmented Nuclei (%) [12]: 42% | Population Healthy Nuclei (%) [12]: 46% | Population Hoechst High Intensity Objects (%) [12]: 4% | Population Membrane Permeable-Phenotype (%) [12]: 16% | Population Mitochondria Different-Phenotype (%) [12]: 12% | Population Mitotic Cells (%) [12]: 53% | Population Normal (%) [12]: 95% | Population Pyknosed Nuclei (%) [12]: 11% | Population Tubulin-Different-Phenotype (%) [12]: 72% | Total Cell Count [12]: 122
